ChEMBL document CHEMBL4689842, “EUbOPEN Chemogenomics Library wave 1” (2021)

System: U2OS
Experiment: Multiplex assay against U2OS
Assay type: toxicity, cell-based
Settings: human
How it was run: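 Live cells carried four stains from seeding: Hoechst33342, BioTracker Green Microtubule Cytoskeleton Dye, MitoTracker Red and Annexin V Alexa Fluor 680. They were imaged on a CQ1 microscope at 37°C and 5% CO2 after compound addition. Using CellPathfinder machine-learning gating, cells were split into Hoechst high-intensity objects or normal cells, normal cells into healthy, pyknosed or fragmented nuclei, and pyknosed cells into mitotic or apoptotic; tubulin, mitochondrial-mass and membrane-permeability phenotypes are per cents of healthy-nucleus cells.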

[1] = 12 h, 1 µM, compound concentration 1 uM, replicate 1
[2] = 12 h, 1 µM, compound concentration 1 uM, replicate 2
[3] = 12 h, 10 µM, compound concentration 10 uM, replicate 1
[4] = 12 h, 10 µM, compound concentration 10 uM, replicate 2
[5] = 24 h, 1 µM, compound concentration 1 uM, replicate 1
[6] = 24 h, 1 µM, compound concentration 1 uM, replicate 2
[7] = 24 h, 10 µM, compound concentration 10 uM, replicate 1
[8] = 24 h, 10 µM, compound concentration 10 uM, replicate 2
[9] = 48 h, 1 µM, compound concentration 1 uM, replicate 1
[10] = 48 h, 1 µM, compound concentration 1 uM, replicate 2
[11] = 48 h, 10 µM, compound concentration 10 uM, replicate 1
[12] = 48 h, 10 µM, compound concentration 10 uM, replicate 2

## CC(C)c1cc(Nc2nc(N3CCC[C@H](N)C3)ncc2C(N)=O)cc(C(C)C)n1
[1]
  Population Apoptotic (%): 51%
  Population Fragmented Nuclei (%): 8%
  Population Healthy Nuclei (%): 67%
  Population Hoechst High Intensity Objects (%): 5%
  Population Membrane Permeable-Phenotype (%): 22%
  Population Mitochondria Different-Phenotype (%): 89%
  Population Mitotic Cells (%): 48%
  Population Normal (%): 94%
  Population Pyknosed Nuclei (%): 23%
  Population Tubulin-Different-Phenotype (%): 100%
  Total Cell Count: 201
[2]
  Population Apoptotic (%): 44%
  Population Fragmented Nuclei (%): 12%
  Population Healthy Nuclei (%): 75%
  Population Hoechst High Intensity Objects (%): 9%
  Population Membrane Permeable-Phenotype (%): 16%
  Population Mitochondria Different-Phenotype (%): 92%
  Population Mitotic Cells (%): 55%
  Population Normal (%): 90%
  Population Pyknosed Nuclei (%): 12%
  Population Tubulin-Different-Phenotype (%): 96%
  Total Cell Count: 82
[3]
  Population Apoptotic (%): 64%
  Population Fragmented Nuclei (%): 23%
  Population Healthy Nuclei (%): 39%
  Population Hoechst High Intensity Objects (%): 4%
  Population Membrane Permeable-Phenotype (%): 88%
  Population Mitochondria Different-Phenotype (%): 98%
  Population Mitotic Cells (%): 35%
  Population Normal (%): 95%
  Population Pyknosed Nuclei (%): 37%
  Total Cell Count: 161
[4]
  Population Apoptotic (%): 65%
  Population Fragmented Nuclei (%): 19%
  Population Healthy Nuclei (%): 31%
  Population Hoechst High Intensity Objects (%): 14%
  Population Membrane Permeable-Phenotype (%): 100%
  Population Mitochondria Different-Phenotype (%): 93%
  Population Mitotic Cells (%): 34%
  Population Normal (%): 85%
  Population Pyknosed Nuclei (%): 48%
  Population Tubulin-Different-Phenotype (%): 100%
  Total Cell Count: 55
[5]
  Population Apoptotic (%): 57%
  Population Fragmented Nuclei (%): 9%
  Population Healthy Nuclei (%): 61%
  Population Hoechst High Intensity Objects (%): 6%
  Population Membrane Permeable-Phenotype (%): 22%
  Population Mitochondria Different-Phenotype (%): 90%
  Population Mitotic Cells (%): 42%
  Population Normal (%): 93%
  Population Pyknosed Nuclei (%): 29%
  Population Tubulin-Different-Phenotype (%): 98%
  Total Cell Count: 206
[6]
  Population Apoptotic (%): 26%
  Population Fragmented Nuclei (%): 10%
  Population Healthy Nuclei (%): 68%
  Population Hoechst High Intensity Objects (%): 5%
  Population Membrane Permeable-Phenotype (%): 30%
  Population Mitochondria Different-Phenotype (%): 96%
  Population Mitotic Cells (%): 73%
  Population Normal (%): 94%
  Population Pyknosed Nuclei (%): 20%
  Population Tubulin-Different-Phenotype (%): 94%
  Total Cell Count: 77
[7]
  Population Apoptotic (%): 74%
  Population Fragmented Nuclei (%): 32%
  Population Hoechst High Intensity Objects (%): 9%
  Population Membrane Permeable-Phenotype (%): 97%
  Population Mitochondria Different-Phenotype (%): 100%
  Population Mitotic Cells (%): 25%
  Population Normal (%): 90%
  Population Pyknosed Nuclei (%): 44%
  Population Tubulin-Different-Phenotype (%): 97%
  Total Cell Count: 167
[8]
  Population Apoptotic (%): 84%
  Population Fragmented Nuclei (%): 23%
  Population Healthy Nuclei (%): 23%
  Population Hoechst High Intensity Objects (%): 17%
  Population Membrane Permeable-Phenotype (%): 100%
  Population Mitochondria Different-Phenotype (%): 90%
  Population Mitotic Cells (%): 16%
  Population Normal (%): 82%
  Population Pyknosed Nuclei (%): 53%
  Population Tubulin-Different-Phenotype (%): 100%
  Total Cell Count: 57
[9]
  Population Apoptotic (%): 54%
  Population Fragmented Nuclei (%): 17%
  Population Healthy Nuclei (%): 45%
  Population Hoechst High Intensity Objects (%): 7%
  Population Membrane Permeable-Phenotype (%): 26%
  Population Mitochondria Different-Phenotype (%): 83%
  Population Mitotic Cells (%): 45%
  Population Normal (%): 92%
  Population Pyknosed Nuclei (%): 37%
  Population Tubulin-Different-Phenotype (%): 94%
  Total Cell Count: 249
[10]
  Population Apoptotic (%): 52%
  Population Fragmented Nuclei (%): 14%
  Population Healthy Nuclei (%): 60%
  Population Hoechst High Intensity Objects (%): 3%
  Population Membrane Permeable-Phenotype (%): 46%
  Population Mitochondria Different-Phenotype (%): 88%
  Population Mitotic Cells (%): 47%
  Population Normal (%): 96%
  Population Pyknosed Nuclei (%): 25%
  Population Tubulin-Different-Phenotype (%): 96%
  Total Cell Count: 86
[11]
  Population Apoptotic (%): 89%
  Population Fragmented Nuclei (%): 36%
  Population Healthy Nuclei (%): 5%
  Population Hoechst High Intensity Objects (%): 15%
  Population Membrane Permeable-Phenotype (%): 100%
  Population Mitochondria Different-Phenotype (%): 100%
  Population Mitotic Cells (%): 10%
  Population Normal (%): 84%
  Population Pyknosed Nuclei (%): 58%
  Population Tubulin-Different-Phenotype (%): 100%
  Total Cell Count: 155
[12]
  Population Apoptotic (%): 95%
  Population Fragmented Nuclei (%): 34%
  Population Healthy Nuclei (%): 9%
  Population Hoechst High Intensity Objects (%): 26%
  Population Mitotic Cells (%): 4%
  Population Normal (%): 73%
  Population Pyknosed Nuclei (%): 56%
  Total Cell Count: 56
